Measurements taken from ChEMBL document CHEMBL1629657, “In vitro antimicrobial activity of a new cephalosporin, ceftaroline, and determination of quality control ranges for MIC testing” (2009).

Legend:
Assay type in all cases: functional
Pseudomonas aeruginosa = assay: Antimicrobial activity against multidrug resistant Pseudomonas aeruginosa by broth microdilution method
In short: (§1)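 Isolates of the stated resistance phenotype were tested by CLSI broth microdilution in unsupplemented cation-adjusted Mueller-Hinton broth. Ceftaroline was compared with ceftriaxone, levofloxacin and imipenem. Activity was expressed as MICs (MIC90 in μg/ml).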

[1] = system: Stenotrophomonas maltophilia; assay: Antimicrobial activity against Stenotrophomonas maltophilia by broth microdilution method
In short: (§2)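 Clinical isolates were tested by CLSI broth microdilution in unsupplemented cation-adjusted Mueller-Hinton broth. The read-out was the MIC, reported as MIC90 (μg/ml) per species or phenotypic group. Ceftriaxone, levofloxacin and imipenem were run in parallel as comparators.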

Streptococcus pneumoniae [2] = assay: Antimicrobial activity against penicillin-resistant Streptococcus pneumoniae by broth microdilution method
In short: (§3)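 CLSI broth microdilution in cation-adjusted Mueller-Hinton broth with 3% lysed horse blood, against streptococcal clinical isolates of the stated phenotype. Ceftaroline was compared with ceftriaxone, levofloxacin and imipenem. Activity was expressed as MICs (MIC90 in μg/ml).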

Staphylococcus = assay: Antimicrobial activity against methicillin-susceptible coagulase-negative Staphylococcus by broth microdilution method; in short: as §2
Burkholderia cepacia = assay: Antimicrobial activity against Burkholderia cepacia by broth microdilution method; in short: as §2
Morganella morganii = assay: Antimicrobial activity against Morganella morganii by broth microdilution method; in short: as §2
Proteus vulgaris = assay: Antimicrobial activity against Proteus vulgaris by broth microdilution method; in short: as §2
Haemophilus influenzae = assay: Antimicrobial activity against beta-lactamase-negative Haemophilus influenzae by broth microdilution method
In short: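 CLSI broth microdilution in Haemophilus test medium (cation-adjusted Mueller-Hinton base) against clinical H. influenzae isolates of the stated phenotype. Ceftaroline was compared with ceftriaxone, levofloxacin and imipenem. Activity was expressed as MICs (MIC90 in μg/ml).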

Klebsiella pneumoniae = assay: Antimicrobial activity against ESBL-negative Klebsiella pneumoniae by broth microdilution method; in short: as §2
Listeria monocytogenes = assay: Antimicrobial activity against Listeria monocytogenes by broth microdilution method; in short: as §2
[3] = fT>MIC Streptococcus pneumoniae infected mouse model for 1-log kill
Staphylococcus aureus [4] = assay: Antimicrobial activity against methicillin-resistant Staphylococcus aureus by broth microdilution method; in short: as §1
Serratia marcescens = assay: Antimicrobial activity against Serratia marcescens by broth microdilution method; in short: as §2
Staphylococcus aureus [5] = assay: Antimicrobial activity against vancomycin-intermediate Staphylococcus aureus by broth microdilution method; in short: as §2
Streptococcus viridans = assay: Antimicrobial activity against Streptococcus viridans group clinical isolate by broth microdilution method
In short: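 Streptococcal isolates were tested by CLSI broth microdilution in cation-adjusted Mueller-Hinton broth supplemented with 3% lysed horse blood. The read-out was the MIC, with MIC90 (μg/ml) reported per group. Ceftriaxone, levofloxacin and imipenem served as comparators.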

Staphylococcus aureus [6] = assay: Antimicrobial activity against methicillin-susceptible Staphylococcus aureus by broth microdilution method; in short: as §2
Klebsiella aerogenes = assay: Antimicrobial activity against ESBL-negative Enterobacter aerogenes by broth microdilution method; in short: as §2
Moraxella catarrhalis = assay: Antimicrobial activity against Moraxella catarrhalis by broth microdilution method; in short: as §2
Streptococcus pneumoniae [7] = assay: Antimicrobial activity against penicillin-intermediate Streptococcus pneumoniae by broth microdilution method; in short: as §3
[8] = fT>MIC Enterobacteriaceae infected mouse model for 1-log kill
Streptococcus pyogenes = assay: Antimicrobial activity against macrolide-susceptible Streptococcus pyogenes by broth microdilution method; in short: as §3
Escherichia coli = assay: Antimicrobial activity against ESBL-negative Escherichia coli by broth microdilution method; in short: as §2
Corynebacterium jeikeium = assay: Antimicrobial activity against Corynebacterium jeikeium by broth microdilution method; in short: as §2

CCO/N=C(\C(=O)N[C@@H]1C(=O)N2C(C(=O)[O-])=C(Sc3nc(-c4cc[n+](C)cc4)cs3)CS[C@H]12)c1nsc(NP(=O)(O)O)n1 [CEFTAROLINE FOSAMIL]
41%: fT>MIC [8]
0.5 µg/mL: MIC90 (Streptococcus pneumoniae [2]) | MIC (Staphylococcus aureus [4]) | MIC50 (Staphylococcus aureus [4]) | MIC (Serratia marcescens) | MIC50 (Serratia marcescens)
0.015 µg/mL: MIC (Haemophilus influenzae) | MIC50 (Haemophilus influenzae) | MIC90 (Haemophilus influenzae) | MIC (Streptococcus viridans) | MIC50 (Streptococcus viridans) | MIC (Streptococcus pyogenes) | MIC50 (Streptococcus pyogenes) | MIC90 (Streptococcus pyogenes)
43%: fT>MIC [3]
16 µg/mL: MIC50 (Pseudomonas aeruginosa) | MIC50 (Proteus vulgaris)
0.25 µg/mL: MIC50 (Streptococcus pneumoniae [2]) | MIC90 (Staphylococcus) | MIC90 (Klebsiella pneumoniae) | MIC (Staphylococcus aureus [6]) | MIC50 (Staphylococcus aureus [6]) | MIC90 (Staphylococcus aureus [6]) | MIC90 (Moraxella catarrhalis)
8 µg/mL: MIC90 (Serratia marcescens)
0.12 µg/mL: MIC90 (Streptococcus viridans) | MIC50 (Klebsiella aerogenes) | MIC50 (Moraxella catarrhalis)
4 µg/mL: MIC50 (Listeria monocytogenes) | MIC90 (Listeria monocytogenes)
0.03 µg/mL: MIC50 (Streptococcus pneumoniae [7])
> 32 µg/mL: MIC50 [1] | MIC90 [1] | MIC50 (Burkholderia cepacia) | MIC90 (Burkholderia cepacia) | MIC50 (Morganella morganii) | MIC90 (Morganella morganii) | MIC90 (Proteus vulgaris) | MIC90 (Klebsiella aerogenes) | MIC50 (Corynebacterium jeikeium)
1 µg/mL: MIC90 (Staphylococcus aureus [4]) | MIC50 (Staphylococcus aureus [5]) | MIC90 (Staphylococcus aureus [5]) | MIC90 (Escherichia coli)
0.06 µg/mL: MIC50 (Staphylococcus) | MIC50 (Klebsiella pneumoniae) | MIC90 (Streptococcus pneumoniae [7]) | MIC50 (Escherichia coli)
